CAL PDZ FP-1 = inhibitors of human CAL PDZ peptide binding; Q9HD26; purified CAL PDZ, TMR-peptide fluorescence polarization, 1 h; inhibition, % at 24.9 µM; 0.92% of 300,000 active; AID 602252;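 active means mean inhibition of at least 30% with at least half of replicates also reaching 30%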;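 further: 0% = DMSO neutral control and 100% = excess unlabeled competitor peptide PRC23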
CAL PDZ FP-2 = blocks peptide binding to human CAL PDZ domain | Q9HD26 | purified CAL PDZ, TMR-peptide fluorescence polarization, 1 h | inhibition, % at 20 µM | 0.02% of 330,000 active;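 active means highest replicate inhibition of at least 40%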;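 further: plate controls were DMSO neutral control wells for no effect and unlabeled competitor peptide control wells for full effect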
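Material – purified CerCALP PDZ construct · Detection – FP readout, S and P plane fluorescence · Measure – percent inhibition from loss of millipolarization · Controls – unlabelled peptide for full inhibition, DMSO wells as neutral · Probe or stimulus – TMR-labelled reporter peptide T*-PRC34 bound in PDZ groove · Times – 1 h at RT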
miR-122 sensor = blocks miR-122 activity in Huh7 sensor cells | Huh7 miR-122 Renilla luciferase sensor, 48 h; neutral wells = 0, positive control = 100 | AID 602342 | 0.3% of 340,000 active | activation (reporter increase), % at 12.5 µM;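 active means mean replicate activation score at least 90 and every replicate individually at or above 90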;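 further: higher luciferase means less miR-122 activity so hits act as miR-122 inhibitors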
C-LANA FP = inhibitors of KSHV LANA C-terminal domain DNA binding; MBP-C-LANA/FAM-LBS DNA binding, fluorescence polarization; inhibition, % at 9 µM; 0.078% of 340,000 active; AID 504423;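 active means highest replicate inhibition at or above 60% at 9 µM, even if other replicates fall short; inactive means all replicates below 60% inhibition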;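 further: 0% = neutral control wells and 100% = 4 µM acridine orange control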
Keap1 Nrf2 FP = inhibitors of human Keap1-Nrf2 protein-protein interaction; Q14145; Keap1 Kelch-Nrf2 peptide fluorescence polarization, 1536-well; inhibition, % at 9.4 µM; 0.15% of 340,000 active; AID 504523; in the data active means inhibition above about 12%;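 further: human Keap1 Kelch domain with fluorescein labeled Nrf2 9mer peptide probe; 0% = neutral control wells and 100% = peptide positive control; higher means more block of Keap1 binding to Nrf2 peptide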
Target sequence (Q14145 whole entry, looked up, the tested form may be a part): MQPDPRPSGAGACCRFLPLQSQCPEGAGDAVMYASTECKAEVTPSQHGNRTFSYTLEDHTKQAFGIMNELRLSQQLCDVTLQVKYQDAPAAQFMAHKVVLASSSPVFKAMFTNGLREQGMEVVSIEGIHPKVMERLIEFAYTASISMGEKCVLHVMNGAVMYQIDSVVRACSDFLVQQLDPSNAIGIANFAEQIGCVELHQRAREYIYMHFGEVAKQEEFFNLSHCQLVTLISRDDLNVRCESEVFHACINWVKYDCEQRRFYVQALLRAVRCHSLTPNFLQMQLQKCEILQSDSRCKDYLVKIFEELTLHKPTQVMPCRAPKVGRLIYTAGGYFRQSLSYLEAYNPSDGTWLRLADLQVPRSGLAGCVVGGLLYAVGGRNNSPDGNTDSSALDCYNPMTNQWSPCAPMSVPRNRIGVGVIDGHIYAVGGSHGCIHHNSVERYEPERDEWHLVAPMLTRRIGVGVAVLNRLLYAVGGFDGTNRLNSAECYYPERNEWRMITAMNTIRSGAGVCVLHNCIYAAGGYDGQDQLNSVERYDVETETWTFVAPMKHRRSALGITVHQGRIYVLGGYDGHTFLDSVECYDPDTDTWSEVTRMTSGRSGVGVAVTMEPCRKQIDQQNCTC
Starred values were filed as active, the others as inactive; / = not tested or not shown; [ ] = remark or other dose. Most compounds without a hit are left out; they make up all but 1.1% or so of the library.

SMILES	CAL PDZ FP-1	CAL PDZ FP-2	miR-122 sensor	C-LANA FP	Keap1 Nrf2 FP
CCOC(=O)C1=C(C)NC2=C(C(=O)CC(C)(C)C2)C1c1ccc(N(C)C)cc1 (configuration not stated)	0	-1	10	0	0
O=C(C[C@@H]1CC[C@@H]2[C@H](COC[C@@H](O)CN2Cc2ccccc2)O1)NCCCN1CCOCC1	/	/	-1[16.7 µM]	/	/
CCOc1cc(C2C(C#N)=C(N)OC3=C2C(=O)CC(C)(C)C3)cc([N+](=O)[O-])c1O (configuration not stated)	2	-2	-4	0	1
CCN1C(=O)[C@@H]2[C@@H](c3ccc(-c4ccc(Cl)c(Cl)c4)cc3)N3CCC[C@@]3(C(=O)OC)[C@@H]2C1=O	-3	-1	0	-2	-7
COc1ccc(CN(C)C[C@@H]2Oc3c(NS(=O)(=O)c4cn(C)cn4)cccc3C(=O)N([C@H](C)CO)C[C@@H]2C)cc1	/	/	-2[16.7 µM]	/	/
COc1cccc(C(=O)NCCOc2cc(C)cc(C)c2)c1	38*	-2	-2	0	-5
Cc1cc(C)n(/N=C\c2c(O)ccc3ccccc23)c(=O)c1C(N)=O	50*	0	-8	0	0
C/C(=N\NC(=O)c1ccc2c(c1)OCO2)c1ccco1	50*	-1	-4	-1	0
COc1cc(C2C(C#N)=C(SC)NC3=C2C(=O)CCC3)ccc1O (configuration not stated)	89*	-1	-27	-2	2
CC(=O)Nc1ccc(Nc2nnc(-c3ccc(C)c(S(N)(=O)=O)c3)c3ccccc23)cc1	1	1	/	-1	-2
CCCCCCCCCC(=O)N/N=C/c1ccc(C)s1	49*	17	/	0	2
COCC#Cc1ccc2c(c1)O[C@H](CN(C)Cc1ccc3c(c1)OCO3)[C@H](C)CN([C@@H](C)CO)S2(=O)=O	/	/	4[16.7 µM]	/	/
O=C(c1cnn(-c2ccccc2)c1)c1ccccc1O	-3	0	0	1	-3
Nc1ccc(-c2nc3ccc(N)cc3[nH]2)cc1	/	2	/	0	0
O=C(Nc1ccccc1)c1ccc(S(=O)(=O)NCc2ccco2)cc1	39*	-1	26	-3	2
CCCNC(=O)C[C@H]1CC[C@H]2[C@H](COc3ccc(NC(=O)Cc4ccccc4)cc3C(=O)N2C)O1	/	/	37[16.7 µM]	/	/
COc1cc(C(=O)NC(=S)Nc2ccc(Cl)c(C(=O)O)c2)cc(OC)c1OC	40*	/	0	0	-6
O=c1[nH]c(/C(Cl)=C/c2cccc(F)c2)nc2cc(C(F)(F)F)ccc12	-3	-1	/	-1	1
CCOCCc1nnc(NC(=O)C2CC(=O)N(CCc3ccc(F)cc3)C2)s1 (configuration not stated)	59*	-1	1	-2	-1
O=C(O)CCC(=O)/C=C/c1ccccc1	-3	0	-3	1	4
COCCN(C(=O)c1ccco1)c1nnc(-c2ccc(F)cc2)s1	40*	-2	1	0	2
COc1ccc(S(=O)(=O)NCCC(=O)OCC(=O)c2ccc[nH]2)cc1[N+](=O)[O-]	46*	0	-10	-1	-3
O=C(O)C1CC=CCC1C(=O)NCCCCc1ccccc1 (configuration not stated)	82*	-1	/	0	-5
CCOc1cc(C)c(S(=O)(=O)Nc2ccc(Cl)cn2)cc1C	-5	0	124*	-1	-2
CN(C)N=Nc1ccc(S(N)(=O)=O)cc1	1	0	-9	2	-1
SMILES	CAL PDZ FP-1	CAL PDZ FP-2	miR-122 sensor	C-LANA FP	Keap1 Nrf2 FP
CCS(=O)(=O)N1Cc2ccccc2CC1C(=O)NCC12CC3CC(CC(C3)C1)C2 (configuration not stated)	-9	-1	256*	-3	-7
COc1ccc(OCCC(=O)OCC(=O)NCc2ccc(F)cc2)cc1	47*	-2	/	0	0
O=C(Nc1ccc(Br)cn1)c1ccc(COc2c(F)c(F)cc(F)c2F)o1	35*	0	-11	0	1
C[C@@H]1CN([C@H](C)CO)C(=O)c2cc(NS(C)(=O)=O)ccc2O[C@@H]1CN(C)Cc1ccccc1	/	/	-6[16.7 µM]	/	/
Nc1c(/C=C2/C=CC(=O)C(O)=C2)c(=O)nc2sc(CC(=O)N3CCCCC3)nn12	17	-2	-2	108*	-3
CC(=O)c1ccc(-c2ccc(C(=O)NCC(c3ccc(F)cc3)N3CCOCC3)o2)cc1 (configuration not stated)	142*	-5	-6	0	-2
O=C(NC1CCCC1)[C@H]1[C@H](CO)[C@H]2Cn3c(ccc(-c4cccnc4)c3=O)[C@@H]1N2CCc1ccccc1	/	/	2[16.7 µM]	/	/
COc1ccc(/C=N/NC(=O)c2cccc(O)c2)cc1Cn1nc(C)c([N+](=O)[O-])c1C	53*	-2	/	0	-3
C[C@@H]1CN([C@H](C)CO)S(=O)(=O)c2ccc(C3=CCCCC3)cc2O[C@@H]1CN(C)S(=O)(=O)c1cn(C)cn1	/	/	10[16.7 µM]	/	/
CC1CCN(Cc2nnnn2CCCC(=O)NCC(C)(C)N2CCOCC2)CC1	-2	-1	5	1	-3
COc1cc(/C=C2\SC(=S)N(CC(=O)O)C2=O)ccc1OC(=O)c1ccco1	-4	-1	-4	-6	-2
O=C(NCc1ccncc1)c1cccc(S(=O)(=O)Nc2ccc(F)cc2)c1	-2	-3	91*	2	0
N#CC1C(=O)NC(c2ccccc2)=CC1c1ccccc1 (configuration not stated)	110*	-2	6	-2	2
CC(C)CCNC1c2ccccc2C(=O)N1Cc1ccccc1 (configuration not stated)	88*	/	1	-1	-8
COc1ccc2c(CC(=O)Nc3ncc(C)s3)coc2c1	0	2	/	78*	1
C[C@@H]1CCCCO[C@H](CN(C)S(C)(=O)=O)[C@@H](C)CN([C@H](C)CO)C(=O)c2cc(NS(=O)(=O)c3cccs3)ccc2O1	/	/	2[16.7 µM]	/	/
CCOC(=O)c1c(C)[nH]c(C)c1C(=O)CN1C(=O)NC2(CCCCCC2)C1=O	35*	0	-4	0	4
COc1cc(C)c(Cl)cc1S(=O)(=O)NCc1ccco1	-3	0	105*	-3	-1
CCOC(=O)c1ccc(S(=O)(=O)NCC(C)(C)N2CCOCC2)cc1	56*	1	/	0	-1
COc1ccc(-c2nn(C)c3sc(C(=O)NCc4ccco4)cc23)cc1OC	-1	-1	5	-1	-5
CC(C)Oc1ccc2nnnn2n1	130*	/	-4	1	-5
CCCOc1ccc(/C=N/NC(=O)CSc2ccccn2)cc1OC	/	0	13	0	5
O=C(N/N=C/c1ccc(O)cc1)Nc1cccc2nsnc12	31*	4	/	-1	-3
O=C(N[C@H]1CC[C@@H](CCNS(=O)(=O)Cc2ccccc2)O[C@@H]1CO)c1cnccn1	/	/	-2[16.7 µM]	/	/
